Results from paper PMC8006165 (ACS Central Science, 2021).
Where “and” joins values, the source holds several entries; their conditions need not be identical. Identical values can stand only once.

Assays:
EcYihV [1] = target: T1, EcYihV (Escherichia coli, UniProt P32143); assay: X-ray structure of cocrystal; type: binding; conditions: with Mg; open and closed subunits
T1 sequence (P32143 1-298): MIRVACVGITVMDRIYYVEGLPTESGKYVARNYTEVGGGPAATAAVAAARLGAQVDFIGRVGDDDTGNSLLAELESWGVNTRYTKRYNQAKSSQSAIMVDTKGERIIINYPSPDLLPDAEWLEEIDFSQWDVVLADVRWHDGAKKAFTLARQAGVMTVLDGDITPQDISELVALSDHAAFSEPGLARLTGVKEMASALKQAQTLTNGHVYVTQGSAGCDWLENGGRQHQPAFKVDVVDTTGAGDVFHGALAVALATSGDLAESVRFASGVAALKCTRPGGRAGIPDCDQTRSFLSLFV

EcYihV [2] = target: T1, EcYihV; assay: effect of additive on SF phosphorylation, HPLC-MS/MS; type: biochemical; conditions: 1.0 mM ATP, varied SF, pH 7.5, 30 °C, activator
SeYihT = target: T2, SeYihT (Salmonella enterica, UniProt Q9L7R9); assay: X-ray structure, in-crystal cleavage of SFP; type: binding; conditions: covalent Schiff base with Lys193
T2 sequence (Q9L7R9 1-292): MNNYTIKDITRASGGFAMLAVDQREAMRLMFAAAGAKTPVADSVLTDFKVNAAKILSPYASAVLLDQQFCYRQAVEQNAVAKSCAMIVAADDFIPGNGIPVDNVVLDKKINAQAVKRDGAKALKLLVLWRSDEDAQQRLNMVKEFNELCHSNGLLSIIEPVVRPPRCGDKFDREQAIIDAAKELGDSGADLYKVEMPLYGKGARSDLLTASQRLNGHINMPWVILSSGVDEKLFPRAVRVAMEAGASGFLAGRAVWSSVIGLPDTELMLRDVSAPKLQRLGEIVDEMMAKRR

EcYihV [3] = target: T1, EcYihV; assay: SFP production, HPLC-MS/MS; type: biochemical; conditions: substrate inhibition; 1.0 mM ATP; pH 7.5, 5 mM MgCl2, 30 °C; no additive
In short: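 Recombinant E. coli YihV (36.6 nM) phosphorylating chemically synthesized sulfofructose (SF) to SFP. […] SFP formation was quantified by HPLC-MS/MS on a ZIC-HILIC column. Rates across SF concentrations were fitted to a substrate inhibition kinetic model.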

[4] = target: Salmonella enterica YihS (SQ-SF isomerase), as measured by SEC-MALS (Salmonella enterica) (UniProt Q8ZKT7); assay: SEC-MALS
SEC-MALS = target: the molecule itself; assay: SEC-MALS
purified protein [5] = substrate: O=C(COP(=O)(O)O)[C@@H](O)[C@H](O)[C@H](O)CS(=O)(=O)O; assay: purified protein; conditions: SFP to SLA and DHAP
purified protein [6] = substrate: Nc1ncnc2c1ncn2[C@@H]1O[C@H](COP(=O)(O)OP(=O)(O)OP(=O)(O)O)[C@@H](O)[C@H]1O; assay: purified protein; conditions: 1.0 mM SF, 25 mM BTP pH 7.5, 25 mM KCl, 5 mM MgCl2, 30 °C

Molecule: Nc1ncnc2c1ncn2[C@@H]1O[C@H](COP(=O)(O)OP(=O)(O)NP(=O)(O)O)[C@@H](O)[C@H]1O [AMPPNP]
- X-ray structure of cocrystal (EcYihV [1]): AMPPNP resulted in the EcYihV·AMPPNP·Mg complex showing a surface-accessible nucleotide binding site

Molecule: C=C(OP(=O)(O)O)C(=O)O [PEP]
- effect of additive on SF phosphorylation, HPLC-MS/MS (EcYihV [2]; 10 mM PEP): by F6P, FBP, PEP, and citrate (through effects on kcat/KM)

Molecule: O=C(CO)COP(=O)(O)O [DHAP]
- X-ray structure, in-crystal cleavage of SFP (SeYihT): a new Schiff base formed with a DHAP molecule could be modeled

Molecule: O=S(=O)(O)C[C@H]1OC(O)(CO)[C@@H](O)[C@@H]1O (some centres unmarked) [SF, 6-deoxy-6-sulfofructose]
- KI (EcYihV [3]): 8.5 ± 2.8 mM

Molecule: O=P(O)(O)OC[C@H]1OC(O)(COP(=O)(O)O)[C@@H](O)[C@@H]1O (some centres unmarked) [FBP]
- effect of additive on SF phosphorylation, HPLC-MS/MS (EcYihV [2]; 10 mM FBP): by F6P, FBP, PEP, and citrate (through effects on kcat/KM)

Molecule: Salmonella enterica YihS (SQ-SF isomerase), as measured by SEC-MALS (from UniProt Q8ZKT7 2-413) (enzyme)
- stoichiometry N [4]: 6

B1: E. coli YihT (sulfofructose-1-phosphate aldolase) (enzyme, UniProt P32141 1-292, looked up)
chain: MNKYTINDITRASGGFAMLAVDQREAMRMMFAAAGAPAPVADSVLTDFKVNAAKALSPYASAILVDQQFCYRQVVEQNAIAKSCAMIVAADEFIPGNGIPVDSVVIDRKINPLQIKQDGGKALKLLVLWRSDEDAQQRLDMVKEFNELCHSHGLVSIIEPVVRPPRRGDKFDREQAIIDAAKELGDSGADLYKVEMPLYGKGPQQELLCASQRLNDHINMPWVILSSGVDEKLFPRAVRVAMTAGASGFLAGRAVWASVVGLPDNELMLRDVCAPKLQQLGDIVDEMMAKRR
- stoichiometry N (SEC-MALS): 4

B2: Salmonella enterica YihT (sulfofructose-1-phosphate aldolase) (enzyme, UniProt Q9L7R9 1-292, looked up)
chain: T2 sequence (Q9L7R9 1-292)
- Km (purified protein [5]): 3570 ± 420 µM
- kcat (purified protein [5]): 47.7 ± 2.4 s⁻¹
- stoichiometry N (SEC-MALS): 4

B3: E. coli YihV (sulfofructose kinase) (enzyme, UniProt P32143 1-298, looked up)
chain: T1 sequence (P32143 1-298)
- Km (purified protein [6]): 1000 ± 200 µM
- kcat (purified protein [6]): 3.1 s⁻¹
- kcat/Km (purified protein [6]): 3200 M⁻¹ s⁻¹
- stoichiometry N (SEC-MALS): 2 and 4
